In brackets after ≈: the same amount, converted by molar mass.

Data set [1] concerns the target T1, Bacterial 70S ribosome (Bacteria) (UniProt P0A7V0+P60723+P0AG67+P0A7R5+P0A7R9+P0A7S3+P0A7S9+P0AG59+P0ADZ4+P0A7T3+P0AG63+P0A7T7+P0A7U3+P0A7U7+P68679+P0A7V3+P0A7V8+P0A7W1+P02358+P02359+P0A7W7+P0A7X3+P0A7J3+P0A7J7+P0AA10+P0ADY3+P02413+P0ADY7+P0AG44+P0C018+P0A7K6+P0A7L0+P0A7L3+P0AG48+P61175+P0ADZ0+P60624+P68919+P0A7L8+P0A7M2+P0A7M6+P60422+P0AG51+P0A7N1+P0A7M9+P0A7N4+P0A7N9+P0A7P5+P0A7Q1+Q2EEQ2+P0A7Q6+P60438+P62399+P0AG55+P0A7K2). Kind of data set: Binding affinity to Staphylococcus aureus ATCC 43300 50S ribosome assessed as association constant by SPR analysis. It is filed as subcellular. A digest of the protocol: (§1)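 The 50S subunit was purified from ATCC 43300 by sucrose cushion, a 7–30% sucrose gradient and PEG precipitation. Compounds at 100 µM in DMSO were photo-crosslinked onto the chip and printed four times each. Ribosome at 200–3200 nM in PBST (pH 7.4, 0.1% Tween 20) was run at 4 °C: association 600 s, then dissociation 360 s, both at 0.5 µL/s. Surface was regenerated with glycine-HCl pH 2.0.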
(In general: In SPR one partner is held on a chip, and binding of the other changes the refractive index at the surface.)

Data set [2] deals with Staphylococcus aureus. Briefly: Antibacterial activity against Staphylococcus aureus 144 assessed as inhibition of visible growth incubated for 24 hrs by CLSI protocol based broth microdilution method. The class given is functional. For orientation: Dilution methods test growth across graded concentrations, often in twofold steps.
In data set [3] the test system is Staphylococcus aureus. Kind of data set: Antibacterial activity against methicillin-resistant Staphylococcus aureus ATCC 43300 assessed as reduction in bacterial growth at 4 times of MIC measured at 3 hrs by time kill assay. It is filed as functional. The gist of the method: (§2)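 MRSA was grown in MH broth at 37 °C for 4.5 h and diluted to 1×10^6 CFU/mL. Compound was added at 1, 2, 4, 8, 16 or 32 × MIC; growth control had 0.9% saline only. Cultures were shaken at 37 °C and sampled at 0, 3, 6, 9 and 24 h. Samples were serially diluted in saline and plated on MH agar, with CFU counted after 24 h at 37 °C. Run in triplicate.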

Data set [4] deals with Staphylococcus aureus. Kind of data set: Bactericidal activity against methicillin-resistant Staphylococcus aureus ATCC 43300 assessed as reduction in bacterial growth at 1 to 32 times of MIC measured upto 24 hrs by time kill assay. It is filed as functional, organism-based. The following applies: time hrs <=24, TDE = time-dependent effect. The gist of the method:
as §2

Data set [5] deals with Staphylococcus aureus. Kind of data set: In vivo antibacterial activity against methicillin-resistant Staphylococcus aureus ATCC 43300 infected in ICR/Swiss mouse model of neutropenic thigh infection assessed as reduction in bacterial growth at 20 mg/kg, iv administered 2 hrs after infection and tissue collected after 24 hrs and measured after 24 hrs […]. It is filed as functional. A digest of the protocol: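 Female ICR/Swiss mice, 6 weeks old, were made neutropenic with ip cyclophosphamide (150 mg/kg at day −4, 100 mg/kg at day −1). Each thigh received about 10^7 CFU/mL MRSA in 0.1 mL. At 2 h, mice got a single iv dose of 20 mg/kg or saline, with 3 mice (6 thighs) per group. At 24 h, thighs were homogenized in iced saline, diluted and plated on MH agar, and CFU counted after 24 h at 37 °C.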

Data set [6] deals with T1, Bacterial 70S ribosome (Bacteria). Briefly: Binding affinity to Staphylococcus aureus ATCC 43300 50S ribosome assessed as dissociation rate constant by SPR analysis. The class given is subcellular. A digest of the protocol:
as §1

Data set [7] concerns the target Cytochrome P450 3A4 (Homo sapiens, UniProt P08684). Briefly: Inhibition of CYP3A4 in human liver microsomes using testosterone as substrate incubated for 5 mins followed by NADPH addition and measured after 5 mins by LC/MS/MS analysis. A digest of the protocol: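 Final conditions: human liver microsomes 0.2 mg/mL, testosterone 20 μmol/L, 0.1 M Tris pH 7.4, inhibitor at 2.5–80 μM. Plates were preincubated 5 min at 37 °C, then started with NADPH (final 1 mmol/L) and run 5 min. Reaction was stopped with acetonitrile containing loratadine as internal standard, and the supernatant was analysed by LC-MS/MS. IC50 was determined.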
On the technique in general: Microsomes from liver hold many membrane-bound enzymes, among them those of drug oxidation.

Data set [8] concerns Staphylococcus aureus. Briefly: Antibacterial activity against Staphylococcus aureus ATCC 29213 assessed as inhibition of visible growth incubated for 24 hrs by CLSI protocol based broth microdilution method. It is filed as functional.
The subject of data set [9] is Staphylococcus aureus. Briefly: Antibacterial activity against Staphylococcus aureus AD3 assessed as inhibition of visible growth incubated for 24 hrs by CLSI protocol based broth microdilution method. It is filed as functional.
In data set [10] the test system is Staphylococcus aureus. Briefly: Antibacterial activity against methicillin-resistant Staphylococcus aureus ATCC 43300 assessed as inhibition of visible growth incubated for 24 hrs by CLSI protocol based broth microdilution method. It is filed as functional.
Data set [11] concerns RAW264.7. Briefly: Cytotoxicity against mouse RAW264.7 cells assessed as reduction in cell viability at < 40 ug/ml incubated for 16 hrs by MTT assay. The conditions noted are these: raw264.7, 16 h.

Sequence of Cytochrome P450 3A4 (P08684 whole entry): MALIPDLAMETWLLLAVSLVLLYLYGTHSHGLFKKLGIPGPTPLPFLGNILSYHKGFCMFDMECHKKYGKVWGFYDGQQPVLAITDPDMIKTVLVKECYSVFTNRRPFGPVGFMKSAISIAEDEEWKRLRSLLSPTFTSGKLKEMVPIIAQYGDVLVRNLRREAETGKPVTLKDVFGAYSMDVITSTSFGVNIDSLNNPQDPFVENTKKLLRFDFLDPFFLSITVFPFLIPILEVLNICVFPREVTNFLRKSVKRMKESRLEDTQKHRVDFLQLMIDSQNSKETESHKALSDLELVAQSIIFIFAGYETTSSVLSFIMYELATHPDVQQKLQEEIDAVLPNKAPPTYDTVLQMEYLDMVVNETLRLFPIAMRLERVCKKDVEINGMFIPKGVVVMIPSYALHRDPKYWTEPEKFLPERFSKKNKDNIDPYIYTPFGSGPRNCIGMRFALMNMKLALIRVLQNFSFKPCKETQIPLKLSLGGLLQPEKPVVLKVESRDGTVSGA

Turning to `C=C[C@]1(C)C[C@@H](OC(=O)CSc2nc(N)n(C(=O)c3ccc(C)cc3)n2)[C@]2(C)[C@H](C)CC[C@]3(CCC(=O)[C@H]32)[C@@H](C)[C@@H]1O`, the Ka in data set [1] was 4.16 10^2/Ms. In addition, the minimum inhibitory concentration (MIC) in data set [2], in [8], in [9] and in data set [10] was 0.125 µg/mL (≈ 0.21 µM) throughout. Besides, the Activity was -1.95 log10CFU/ml in data set [3], “Tde” in data set [4], 1.89 log10CFU/g in data set [5] and “Non-Toxic” in data set [11]. Also, the Kdiss in data set [6] was 2.2 10^-4M. Besides, the IC50 (in general, the concentration that inhibits the measured activity by half) in [7] came out at 3.95 µM.
On to `C=C[C@]1(C)C[C@@H](OC(=O)CSc2nc(N)n(C(=O)c3cccc(F)c3)n2)[C@]2(C)[C@H](C)CC[C@]3(CCC(=O)[C@H]32)[C@@H](C)[C@@H]1O`, for which, in data set [1], the Ka was 5.4 10^2/Ms. In addition, the MIC (as a rule, the least concentration at which growth counts as inhibited) in data set [2] was found to be 1 µg/mL (≈ 1.67 µM); in data set [8] it was 0.5 µg/mL (≈ 0.835 µM); in data set [9], 0.5 µg/mL (≈ 0.835 µM); in data set [10], 0.25 µg/mL (≈ 0.418 µM). Also, the Activity in [3] was -1.26 log10CFU/ml; in data set [4], “Tde”. The Kdiss in data set [6] was 2.21 10^-5M.
For `C=C[C@]1(C)C[C@@H](OC(=O)CSc2nc(N)n(C(=O)c3ccccc3)n2)[C@]2(C)[C@H](C)CC[C@]3(CCC(=O)[C@H]32)[C@@H](C)[C@@H]1O`, the minimal inhibitory concentration (MIC) in [2] is 2 µg/mL (≈ 3.44 µM); in data set [8], 1 µg/mL (≈ 1.72 µM); in data set [9], 1 µg/mL (≈ 1.72 µM); in data set [10], 0.25 µg/mL (≈ 0.43 µM). The Kdiss in data set [6] is 2.7 10^-4M.
Turning to `C=C[C@]1(C)C[C@@H](OC(=O)CSc2nc(N)n(C(=O)c3ccc(OC)cc3)n2)[C@]2(C)[C@H](C)CC[C@]3(CCC(=O)[C@H]32)[C@@H](C)[C@@H]1O`, the MIC in [2] amounted to 0.5 µg/mL (≈ 0.819 µM); in data set [8], 0.25 µg/mL (≈ 0.409 µM); in [9], 0.25 µg/mL (≈ 0.409 µM); in [10], 0.25 µg/mL (≈ 0.409 µM). The values for the Activity in data set [3] and in data set [4] were -2.42 log10CFU/ml and “Tde”, respectively. For the same compound, the Kdiss in data set [6] was 2.22 10^-7M.
Regarding `C=C[C@]1(C)C[C@@H](OC(=O)CSCCN(CC)CC)[C@]2(C)[C@H](C)CC[C@]3(CCC(=O)[C@H]32)[C@@H](C)[C@@H]1O` [TIAMULIN], the MIC in [2] was found to be 1 µg/mL (≈ 2.03 µM); in [8] it was 1 µg/mL (≈ 2.03 µM); in data set [9], 1 µg/mL (≈ 2.03 µM); in [10], 0.5 µg/mL (≈ 1.01 µM). Also, the Activity in [5] is on record as 0.91 log10CFU/g.
As for `C=C[C@]1(C)C[C@@H](OC(=O)CSc2nc(N)n(C(=O)c3cccc(C)c3)n2)[C@]2(C)[C@H](C)CC[C@]3(CCC(=O)[C@H]32)[C@@H](C)[C@@H]1O`, the minimum inhibitory concentration (MIC) in data set [2] was determined as 0.5 µg/mL (≈ 0.841 µM); in [8] it was 0.5 µg/mL (≈ 0.841 µM); in [9], 0.5 µg/mL (≈ 0.841 µM); in data set [10] it was 0.25 µg/mL (≈ 0.42 µM). Moreover, the Kdiss in data set [6] is 8.79 10^-6M.
As to `C=C[C@]1(C)C[C@@H](OC(=O)CSc2nc(N)n(C(=O)c3cccc(Cl)c3)n2)[C@]2(C)[C@H](C)CC[C@]3(CCC(=O)[C@H]32)[C@@H](C)[C@@H]1O`, the MIC in [2] is 0.5 µg/mL (≈ 0.813 µM); in [8], 0.25 µg/mL (≈ 0.406 µM); in data set [9], 0.25 µg/mL (≈ 0.406 µM); in [10] it was 0.25 µg/mL (≈ 0.406 µM). In addition, in data set [3], the log10CFU/ml is recorded as -1.23. Also, in data set [4], the Activity result is “Tde”. Also, the Kdiss in [6] was 4.94 10^-7M.
Turning to `C=C[C@]1(C)C[C@@H](OC(=O)CSc2nc(N)n(C(=O)c3c(F)cccc3Cl)n2)[C@]2(C)[C@H](C)CC[C@]3(CCC(=O)[C@H]32)[C@@H](C)[C@@H]1O`, the MIC in [2] came out at 2 µg/mL (≈ 3.16 µM); in [8], 2 µg/mL (≈ 3.16 µM); in data set [9] it was 2 µg/mL (≈ 3.16 µM); in [10], 1 µg/mL (≈ 1.58 µM).
In the case of `C=C[C@]1(C)C[C@@H](OC(=O)CSc2nc(N)n(C(=O)c3ccc(F)cc3Cl)n2)[C@]2(C)[C@H](C)CC[C@]3(CCC(=O)[C@H]32)[C@@H](C)[C@@H]1O`, the MIC in [2] came to 1 µg/mL (≈ 1.58 µM); in [8], 1 µg/mL (≈ 1.58 µM); in data set [9] it was 0.5 µg/mL (≈ 0.79 µM); in data set [10] it was 1 µg/mL (≈ 1.58 µM).
In the case of `C=C[C@]1(C)C[C@@H](OC(=O)CSc2nc(N)n[nH]2)[C@]2(C)[C@H](C)CC[C@]3(CCC(=O)[C@H]32)[C@@H](C)[C@@H]1O`, the MIC in data set [2] worked out at 2 µg/mL (≈ 4.2 µM); in [8], 1 µg/mL (≈ 2.1 µM); in data set [9] it was 1 µg/mL (≈ 2.1 µM); in [10], 1 µg/mL (≈ 2.1 µM).

For the origin of these results see ChEMBL document CHEMBL4814060, “Design, synthesis and biological evaluation of novel pleuromutilin derivatives as potent anti-MRSA agents targeting the 50S ribosome” (Bioorg Med Chem, 2021).
